# ChEMBL document CHEMBL1148738, “Design, synthesis, and in vitro evaluation of carbamate derivatives of 2-benzoxazolyl- and 2-benzothiazolyl-(3-hydroxyphenyl)-methanones as novel fatty acid amide hydrolase inhibitors” (J Med Chem, 2007)
# The source made the active and inactive calls. No cut-off for these calls is given here.
# What was measured:
# Rattus norvegicus [1] = organism: Rattus norvegicus; assay: Inhibition of MAGL in Wistar rat cerebellar membrane assessed as remaining enzyme activity at 100 uM; values are per cent of control; conditions: Cerebellum
# [2] = target: T1, Fatty-acid amide hydrolase 1 (Rattus norvegicus, UniProt P97612); assay: Inhibition of FAAH activity in Wistar rat brain
# T1 sequence (P97612 whole entry): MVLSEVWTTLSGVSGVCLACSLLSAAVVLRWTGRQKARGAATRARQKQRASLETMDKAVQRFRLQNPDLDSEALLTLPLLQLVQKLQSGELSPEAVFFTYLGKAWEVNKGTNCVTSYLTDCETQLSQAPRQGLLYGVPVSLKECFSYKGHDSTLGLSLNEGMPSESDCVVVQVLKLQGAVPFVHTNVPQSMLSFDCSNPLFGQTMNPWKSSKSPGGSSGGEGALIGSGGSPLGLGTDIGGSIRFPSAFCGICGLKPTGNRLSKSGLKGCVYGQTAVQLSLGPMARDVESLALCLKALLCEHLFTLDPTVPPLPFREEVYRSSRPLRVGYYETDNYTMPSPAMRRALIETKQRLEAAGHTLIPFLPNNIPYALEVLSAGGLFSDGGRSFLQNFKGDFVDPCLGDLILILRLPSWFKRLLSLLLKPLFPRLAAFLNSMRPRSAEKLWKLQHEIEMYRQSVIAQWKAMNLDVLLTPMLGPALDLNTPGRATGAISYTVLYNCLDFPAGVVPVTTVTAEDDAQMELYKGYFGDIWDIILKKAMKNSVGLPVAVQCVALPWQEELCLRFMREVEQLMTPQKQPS
# Method in brief: (§1)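 Enzyme source: supernatant (10 000 g, 20 min, 4 °C) of whole-brain-minus-cerebellum homogenate from 8-week-old male Wistar rats in 0.1 M potassium phosphate pH 7.4. Compound (in DMSO, final max 5%) preincubated 10 min with 18 µg protein. Substrate: [ethanolamine 1-³H]arachidonoylethanolamide, with 0.5% fatty-acid-free BSA, 10 min at 37 °C. Stopped with ethyl acetate. Aqueous [³H]ethanolamine counted by liquid scintillation.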
# [3] = target: T2, Fatty-acid amide hydrolase 1 (Rattus norvegicus) (UniProt P97612); assay: Inhibition of FAAH activity in Wistar rat brain assessed as remaining enzyme activity at 10 uM; values are per cent of control
# T2 sequence (whole entry): T1 sequence (P97612 whole entry)
# Rattus norvegicus [4] = organism: Rattus norvegicus; assay: Inhibition of MAGL in Wistar rat cerebellar membrane at 100 uM; assay type: cell membranes; conditions: Cerebellum
# Method in brief: (§2)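 Cerebellar membranes from 4-week-old male Wistar rats. Preincubation 30 min at 25 °C: 10 µg protein, 44 mM Tris-HCl pH 7.4, 0.9 mM EDTA, 0.5% BSA, 1.25% DMSO. Incubation 90 min at 25 °C: 5 µg protein, 54 mM Tris-HCl, 1.1 mM EDTA, 100 mM NaCl, 5 mM MgCl2, 0.5% BSA, 50 µM 2-AG. Samples at 0 and 90 min stopped with acidified acetonitrile (pH 3.0). 2-AG and arachidonic acid quantified by HPLC-UV at 211 nm from peak areas.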
# Rattus norvegicus [5] = organism: Rattus norvegicus; assay: Inhibition of MAGL in Wistar rat cerebellar membrane assessed as remaining enzyme activity at 1 mM; values are per cent of control; conditions: Cerebellum
# [6] = Inhibition of MAGL in Wistar rat cerebellar membrane; assay type: cell membranes, Cerebellum
# Method in brief: as §2
# [7] = target: T2, Fatty-acid amide hydrolase 1 (Rattus norvegicus); assay: Inhibition of FAAH activity in Wistar rat brain at 10 uM
# Method in brief: as §1
SMILES,residual activity (Rattus norvegicus [1]) [%],IC50 [2] [nM],also measured
CCNC(=O)Oc1cccc(C(=O)c2nc3ccccc3o2)c1,75,379,–
O=C(Nc1cccc(C(=O)c2nc3ccccc3o2)c1)OC1CCCC1,–,–,residual activity [3]: 95%; Activity (Rattus norvegicus [4]): inactive
Cc1ccccc1CNC(=O)Oc1ccc(C(=O)c2nc3ccccc3o2)cc1,–,137,residual activity (Rattus norvegicus [5]): 11%; IC50 [6]: 25000 nM
O=C(Nc1cccc(C(=O)c2nc3ccccc3o2)c1)NC1CCCC1,–,–,residual activity [3]: 94%; Activity (Rattus norvegicus [4]): inactive
CCCCNC(=O)Oc1cccc(C(=O)c2nc3ccccc3o2)c1,59,54,–
O=C(NC1CCCCC1)Oc1cccc(C(=O)c2nc3ccccc3o2)c1,83,47,–
CCCNC(=O)Oc1cccc(C(=O)c2nc3ccccc3o2)c1,57,109,–
O=C(NC1CCCC1)Oc1ccc(C(=O)c2nc3ccccc3o2)cc1,–,288,IC50 [6]: 14000 nM
O=C(NC1CCCC1)Oc1cccc(C(=O)c2nc3ccccc3o2)c1,54,28,–
Cc1cccc(CNC(=O)Oc2cccc(C(=O)c3nc4ccccc4o3)c2)c1,–,32,residual activity (Rattus norvegicus [5]): 11%; IC50 [6]: 16000 nM
O=C(c1cccc(OC(=O)C2CCCC2)c1)c1nc2ccccc2o1,–,–,residual activity [3]: 88%; Activity (Rattus norvegicus [4]): inactive
O=C(c1cccc(OCc2ccccc2)c1)c1nc2ccccc2o1,–,–,Activity (Rattus norvegicus [4]): inactive; Activity [7]: inactive
O=C(c1cccc(OCc2ccccc2)c1)c1nc2ccccc2s1,–,–,inhibition (Rattus norvegicus [4]): inactive; Activity [7]: inactive
O=C(c1cccc(NC(=O)C2CCCC2)c1)c1nc2ccccc2o1,–,–,residual activity [3]: 95%; Activity (Rattus norvegicus [4]): inactive

# Second part, led by results:
residual activity (Rattus norvegicus [1]) [%],IC50 [2] [nM],SMILES,also measured
70,143,CCCNC(=O)Oc1cccc(C(=O)c2nc3ccccc3s2)c1,–
71,47,O=C(NC1CCCC1)Oc1cccc(C(=O)c2nc3ccccc3s2)c1,–
76,103,CCCCNC(=O)Oc1cccc(C(=O)c2nc3ccccc3s2)c1,–
57,152,O=C(NCc1ccccc1)Oc1cccc(C(=O)c2nc3ccccc3o2)c1,–
75,121,O=C(NCc1ccccc1)Oc1cccc(C(=O)c2nc3ccccc3s2)c1,–
–,38,Cc1cccc(CNC(=O)Oc2cccc(C(=O)c3nc4ccccc4s3)c2)c1,residual activity (Rattus norvegicus [5]): 11%; IC50 [6]: 23000 nM
79,56,O=C(NC1CCCCC1)Oc1cccc(C(=O)c2nc3ccccc3s2)c1,–
80,238,CCNC(=O)Oc1cccc(C(=O)c2nc3ccccc3s2)c1,–
